ChEMBL document CHEMBL6092224, “The Discovery and Preclinical Profile of ALG-000184, a Prodrug of the Potent Hepatitis B Virus Capsid Assembly Modulator ALG-001075” (J Med Chem, 2024)
Activity calls are given as the source filed them. No cut-off for these calls is given here.

Experiments:
[1] = Toxicity in C57BL/6 mouse infected with AAV-Hepatitis B virus assessed as change in body weight at 50 mg/kg, po bid for 56 days followed by induction of compound washout period for 14 days; assay type: organism-based; conditions: in vivo, 1680 h, time 70 day
[2] = test system: Mus musculus; test: Effect on HBeAg level in C57BL/6 mouse infected with AAV-Hepatitis B virus at 50 mg/kg, po bid for 56 days followed by induction of compound washout period for 14 days; assay type: functional, organism-based; conditions: time 70.0 day
[3] = test system: Hepatitis B virus; test: Antiviral activity against AAV-Hepatitis B virus infected in C57BL/6 mouse assessed as reduction in baseline HBV DNA production at 50 mg/kg, po qd measured after 7 days; assay type: functional; conditions: time 7 day
[4] = Toxicity in C57BL/6 mouse infected with AAV-Hepatitis B virus assessed as change in ALT level at 50 mg/kg, po bid for 56 days followed by induction of compound washout period for 14 days; assay type: organism-based; conditions: in vivo, 1680 h, time 70 day
[5] = test system: Hepatitis B virus; test: Antiviral activity against AAV-Hepatitis B virus infected in C57BL/6 mouse assessed as reduction in baseline HBV DNA production at 50 mg/kg, po bid for 56 days followed by induction of compound washout period measured after 7 days; assay type: functional, organism-based; conditions: time 63.0 day
[6] = test system: Mus musculus; test: Effect on HBsAg level in C57BL/6 mouse infected with AAV-Hepatitis B virus at 50 mg/kg, po bid for 56 days followed by induction of compound washout period for 14 days; assay type: functional, organism-based; conditions: time 70.0 day
[7] = test system: Hepatitis B virus; test: Antiviral activity against HBV infected in human HepG2.117 cells by qPCR analysis; assay type: functional, organism-based
Summary of the method: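 HepG2.117 cells (integrated genotype D HBV genome, Tet-off promoter; kept in 1 μg/mL doxycycline) were seeded at 20,000 cells/well and given serial compound dilutions (2% DMSO) for 3 days at 37 °C. Lysates were taken in 0.33% NP40. Intracellular HBV DNA was quantified by qPCR and EC50/EC90 derived. For serum shift, 40% human serum was present during incubation. Mean ± SEM, n=3 (serum) or 13.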

[8] = Clearance in mouse; assay type: ADME, organism-based; conditions: in vivo
[9] = Metabolic stability in mouse liver microsomes assessed as half life at 1 uM incubated upto 60 mins in presence of NADPH; assay type: ADME, Microsome
Summary of the method: (§1)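 Compound at 1 μM incubated at 37 °C with liver microsomes of each species for 0, 15, 30 and 60 min, with and without NADPH; half-life determined.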

[10] = biological target: hERG (KCNH2) (Homo sapiens, UniProt Q12809); test: Inhibition of hERG expressed in mammalian cells at 10 uM by automated patch-clamp technique relative to control; assay type: toxicity, cell-based; conditions: mammalian cells expressing hERG
Chain of hERG (KCNH2) (Q12809 whole entry): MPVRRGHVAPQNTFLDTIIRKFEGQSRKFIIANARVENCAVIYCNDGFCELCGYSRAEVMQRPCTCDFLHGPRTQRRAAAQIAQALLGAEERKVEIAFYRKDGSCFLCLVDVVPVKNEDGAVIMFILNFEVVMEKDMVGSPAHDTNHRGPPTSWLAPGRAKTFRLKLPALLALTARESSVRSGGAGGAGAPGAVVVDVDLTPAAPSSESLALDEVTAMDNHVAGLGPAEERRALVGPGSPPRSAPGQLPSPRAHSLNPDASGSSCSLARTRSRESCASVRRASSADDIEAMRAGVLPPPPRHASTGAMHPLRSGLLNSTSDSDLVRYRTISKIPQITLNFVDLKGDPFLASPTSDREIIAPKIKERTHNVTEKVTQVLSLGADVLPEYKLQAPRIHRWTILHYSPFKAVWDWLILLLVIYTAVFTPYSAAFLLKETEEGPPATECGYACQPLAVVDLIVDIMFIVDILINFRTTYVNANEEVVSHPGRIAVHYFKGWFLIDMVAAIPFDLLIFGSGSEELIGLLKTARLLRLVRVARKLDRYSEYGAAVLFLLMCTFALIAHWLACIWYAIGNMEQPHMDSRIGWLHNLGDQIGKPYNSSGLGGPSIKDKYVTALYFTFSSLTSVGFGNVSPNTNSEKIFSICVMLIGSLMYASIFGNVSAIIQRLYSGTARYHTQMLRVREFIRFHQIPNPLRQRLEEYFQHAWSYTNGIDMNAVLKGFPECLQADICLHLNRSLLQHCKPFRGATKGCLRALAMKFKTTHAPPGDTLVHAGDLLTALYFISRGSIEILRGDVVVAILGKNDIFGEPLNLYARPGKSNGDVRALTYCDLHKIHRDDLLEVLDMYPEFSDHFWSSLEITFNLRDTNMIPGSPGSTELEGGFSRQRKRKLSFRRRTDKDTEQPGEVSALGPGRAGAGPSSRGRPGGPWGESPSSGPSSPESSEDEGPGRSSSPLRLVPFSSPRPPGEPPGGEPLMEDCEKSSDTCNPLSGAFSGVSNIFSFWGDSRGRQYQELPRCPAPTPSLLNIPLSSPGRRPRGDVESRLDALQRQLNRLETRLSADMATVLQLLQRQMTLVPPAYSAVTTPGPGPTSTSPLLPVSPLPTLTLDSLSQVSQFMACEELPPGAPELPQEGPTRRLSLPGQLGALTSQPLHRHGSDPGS
Summary of the method: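 Currents of hERG, Nav1.5 or Cav1.2 channels expressed in mammalian cells recorded by automated patch clamp (QPatch 48) at room temperature.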

[11] = Metabolic stability in human liver microsomes assessed as half life at 1 uM incubated upto 60 mins in presence of NADPH; assay type: ADME, Microsome; summary of the method: as §1

Row | Compound | EC50 [7] [nM] | other results
1 | C[C@@H](NS(=O)(=O)c1cn(C)c(C(=O)Nc2ccnc(Cl)c2)c1F)C(F)(F)F |  | Activity [1]: Non-toxic; Activity [2]: inactive; Activity [3]: -2.5 log10IU/ml; Activity [4]: Non-toxic; Activity [5]: inactive; Activity [6]: inactive
2 | C#CC1(NC(=O)C(=O)c2c(C)c(C(=O)Nc3ccc(F)c(C#N)c3)n(C)c2C)CCS(=O)(=O)CC1 | 3.51 | 
3 | C#CCNC(=O)C(=O)c1c(C)c(C(=O)Nc2ccc(F)c(C)c2)n(C)c1C | 1.98 | clearance [8]: 3.26 L/h/kg
4 | C#CCNC(=O)C(=O)c1c(C)c(C(=O)Nc2ccc(F)c(C#N)c2)n(C)c1C | 2.88 | clearance [8]: 0.792 L/h/kg
5 | C#CCNC(=O)C(=O)c1c(C)c(C(=O)Nc2ccc(F)c(F)c2)n(C)c1C | 2.6 | clearance [8]: 4.69 L/h/kg; half-life at 1 µM [9]: 40.4 min; inhibition at 10 µM [10]: 31.2%; half-life at 1 µM [11]: > 60 min
6 | C#CC1(NC(=O)C(=O)c2c(C)c(C(=O)Nc3ccc(F)c(C#N)c3)n(C)c2C)CCCC1 | 1.99 | 
7 | C#CC1(NC(=O)C(=O)c2c(C)c(C(=O)Nc3ccc(F)c(C#N)c3)n(C)c2C)CCOCC1 | 2.11 | 
8 | C#CC(C)(C)NC(=O)C(=O)c1c(C)c(C(=O)Nc2ccc(F)c(C#N)c2)n(C)c1C | 1.49 | 
9 | C#CCNC(=O)C(=O)c1c(C)c(C(=O)Nc2ccc(F)c(C(F)(F)F)c2)n(C)c1C | 2.65 | 

Now from value to compound, other results behind:

Row | EC50 [7] [nM] | Compound | other results
10 | 0.98 | C#C[C@H](C)NC(=O)C(=O)c1c(C)c(C(=O)Nc2ccc(F)c(C#N)c2)n(C)c1C | 
11 | 0.45 | C#CC1(NC(=O)C(=O)c2c(C)c(C(=O)Nc3ccc(F)c(C#N)c3)n(C)c2C)CC1 | 
12 | 0.32 | C#CC1(NC(=O)C(=O)c2c(C)c(C(=O)Nc3ccc(F)c(C#N)c3)n(C)c2C)CC(F)(F)C1 | 
13 | 1.32 | C#C[C@@H](C)NC(=O)C(=O)c1c(C)c(C(=O)Nc2ccc(F)c(C#N)c2)n(C)c1C | 
14 | 0.73 | C#CC1(NC(=O)C(=O)c2c(C)c(C(=O)Nc3ccc(F)c(C#N)c3)n(C)c2C)CCC1 | 
